The test system of data set [1] is Nucleic Acid. Put plainly: Binding affinity to human telomeric AGGG(TTAGGG)3 quadruplex assessed as fluorescence quenching at 10 uM after 3 mins by fluorescence titration method. It counts as nucleic-acid assay. In outline: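 Ligand held at 10 µM (final 2% DMSO) in K-phosphate/70 mM KCl buffer, pH 7.0, 25 °C, titrated with 100–160 µM annealed quadruplex in 5–10 µL additions, ≥3 min equilibration each. Emission recorded 400–600 nm. Fraction free ligand from the change in emission maximum, plotted against quadruplex concentration and fitted for Kb and n; ≥3 experiments.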

Data set [2] has as its system Nucleic Acid. Description: Binding affinity to human telomeric AGGG(TTAGGG)3 quadruplex in first binding event at 480 to 640 uM every 300 to 400 secs at pH 7 by isothermal titration calorimetry analysis. It counts as nucleic-acid assay. The method in brief:
(§1)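 Isothermal titration calorimetry at 25 °C, pH 7.0 (20 mM K phosphate, 70 mM KCl, 0.1 mM EDTA). Quadruplex annealed 90 °C for 5 min, slow-cooled, held 24 h at 4 °C, used at 30–40 µM. Ligand 480–640 µM, 5–10 µL injections every 300/400 s, 25–50 injections. First injection discarded; dilution heat subtracted; multiple-sites fit gives Kb for each sequential event.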
Background: ITC needs no label: the signal is the heat of the interaction.

Data set [3] relates to Nucleic Acid. Description: Binding affinity to human telomeric AGGG(TTAGGG)3 quadruplex after 4 secs by circular dichroism spectroscopy analysis. Format: nucleic-acid assay. (Circular dichroism is the unequal absorption of left and right circularly polarised light.)
Data set [4] deals with Nucleic Acid. Description: Binding affinity to human telomeric AGGG(TTAGGG)3 quadruplex assessed as melting temperature at 1:1 compound to DNA ratio at pH 7 by UV-visible spectrophotometer analysis. Format: nucleic-acid assay. The method in brief: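 UV melting of 25 µM annealed quadruplex alone or with ligand at 1:1 or 2:1 ligand/DNA, pH 7.0 K-phosphate/KCl buffer. Absorbance at 295 nm, 20–85 °C, heating at 0.5 °C/min, 1 mm path. Tm taken as mean ± SD of at least three runs.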

The target in data set [5] is Telomerase reverse transcriptase (Homo sapiens) (UniProt O14746). Description: Inhibition of telomerase in human A549 cells after 72 hrs by ELISA based TRAP assay. It counts as cell-based. The method in brief:
(§2)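 A549 cells exposed to compound at several concentrations for 72 h. Extracts (1–3 × 10^5 cell equivalents) run in a TRAP PCR-ELISA: P1-TS extension 20 min at 25 °C, then 30 PCR cycles, with an internal standard. Telomerase activity comes from elongation products; Taq activity from internal-standard amplification. Heat-inactivated extract serves as negative control. Triplicates, mean ± SEM, paired t-test.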
(In general: An ELISA detects its analyte on a solid surface through an enzyme-linked reagent.)

The next data set deals with M14. Description: Cytotoxicity against human M14 cells after 5 days by MTT assay. Format: functional, cell-based. To be noted: for IC50: M14, 120 h. The method in brief:
(§3)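 Cells kept in RPMI-1640 with 10% FCS, 2 mM glutamine and gentamycin, 37 °C, 5% CO2. Seeded at 1000–3000/well, attached 24 h, then given 0.1–100 µM drug for 5 days; 0.2% DMSO controls. MTT added for 4 h, formazan dissolved in acidified isopropanol, A570 read. Eight replicates per point. IC50 read graphically from growth curves; mean ± SD of three experiments.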

In the next data set the test system is A549. Description: Cytotoxicity against human A549 cells after 5 days by MTT assay. Conditions: for IC50: A549, 120 h. Format: functional, cell-based. In outline: as §3
Data set [6] relates to NIH3T3. Put plainly: Cytotoxicity against mouse NIH/3T3 cells after 5 days by MTT assay. Conditions: NIH3T3, 120 h. It counts as cell-based. The method in brief:
(§4)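 Mouse embryo fibroblasts grown with bovine calf serum in place of fetal serum. Plated at 1000–3000/well, attached 24 h, then exposed to 0.1–100 µM drug at 37 °C for 5 days alongside 0.2% DMSO controls. MTT for 4 h, acidified isopropanol, A570 read. Eight replicates per point; IC50 taken graphically, mean ± SD of three experiments.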

Data set [7] deals with Telomerase reverse transcriptase (Homo sapiens) (UniProt O14746). Put plainly: Inhibition of telomerase in human A549 cells at 0.05 to 100 uM after 72 hrs by ELISA based TRAP assay. Format: cell-based. In outline: as §2
Data set [8] deals with DNA polymerase I, thermostable (Thermus aquaticus) (UniProt P19821). Put plainly: Inhibition of Thermus aquaticus taq polymerase at 0.5 to 100 uM after 72 hrs by ELISA based TRAP assay. The method in brief: as §2
Data set [9] relates to Nucleic Acid. Description: Binding affinity to human telomeric AGGG(TTAGGG)3 quadruplex in second binding event at 480 to 640 uM every 300 to 400 secs at pH 7 by isothermal titration calorimetry method. It counts as nucleic-acid assay. The method in brief:
as §1

Data set [10] deals with Nucleic Acid. Put plainly: Binding affinity to satellite DNA by UV titration method method. Format: nucleic-acid assay.
Data set [11] deals with Nucleic Acid. Put plainly: Binding affinity to duplex DNA d(CGCGAATTCGCG)2 duplex at pH 7 by isothermal titration calorimetry method. Format: nucleic-acid assay. The method in brief: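 ITC at 298 K. Ligand dissolved in the DNA buffer (20 mM potassium phosphate, 70 mM KCl, 0.1 mM EDTA, pH 7.0). 480–640 µM ligand injected in 5–10 µL aliquots into 30–40 µM annealed duplex every 300 or 400 s, 25–50 injections, stirring 150 rpm. Heats corrected for ligand dilution; isotherms fitted for Kb, ΔH and n.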

The target of data set [12] is Telomerase reverse transcriptase (Homo sapiens) (UniProt O14746). Description: Inhibition of telomerase in human A549 cells at 5 uM after 72 hrs by ELISA based TRAP assay. Format: cell-based. In outline: as §2
For data set [13], the system named is NIH3T3. Description: Cytotoxicity against mouse NIH/3T3 cells assessed as growth inhibition at 0.1 to 100 uM after 5 days by MTT assay. Format: cell-based. To be noted: nih3t3, 120 h. The method in brief: as §4
For data set [14], the target named is DNA polymerase I, thermostable (Thermus aquaticus) (UniProt P19821). Description: Inhibition of Thermus aquaticus taq polymerase at 0.1 to 50 uM after 72 hrs by ELISA based TRAP assay. In outline: as §2
For data set [15] the target is unchanged. Description: Inhibition of Thermus aquaticus taq polymerase at 10 to 100 uM after 72 hrs by ELISA based TRAP assay. The method in brief:
as §2

Calls of active or inactive are those of the source. No cut-off for these calls is given here.

Sequence of DNA polymerase I, thermostable (Thermus aquaticus) (P19821 whole entry): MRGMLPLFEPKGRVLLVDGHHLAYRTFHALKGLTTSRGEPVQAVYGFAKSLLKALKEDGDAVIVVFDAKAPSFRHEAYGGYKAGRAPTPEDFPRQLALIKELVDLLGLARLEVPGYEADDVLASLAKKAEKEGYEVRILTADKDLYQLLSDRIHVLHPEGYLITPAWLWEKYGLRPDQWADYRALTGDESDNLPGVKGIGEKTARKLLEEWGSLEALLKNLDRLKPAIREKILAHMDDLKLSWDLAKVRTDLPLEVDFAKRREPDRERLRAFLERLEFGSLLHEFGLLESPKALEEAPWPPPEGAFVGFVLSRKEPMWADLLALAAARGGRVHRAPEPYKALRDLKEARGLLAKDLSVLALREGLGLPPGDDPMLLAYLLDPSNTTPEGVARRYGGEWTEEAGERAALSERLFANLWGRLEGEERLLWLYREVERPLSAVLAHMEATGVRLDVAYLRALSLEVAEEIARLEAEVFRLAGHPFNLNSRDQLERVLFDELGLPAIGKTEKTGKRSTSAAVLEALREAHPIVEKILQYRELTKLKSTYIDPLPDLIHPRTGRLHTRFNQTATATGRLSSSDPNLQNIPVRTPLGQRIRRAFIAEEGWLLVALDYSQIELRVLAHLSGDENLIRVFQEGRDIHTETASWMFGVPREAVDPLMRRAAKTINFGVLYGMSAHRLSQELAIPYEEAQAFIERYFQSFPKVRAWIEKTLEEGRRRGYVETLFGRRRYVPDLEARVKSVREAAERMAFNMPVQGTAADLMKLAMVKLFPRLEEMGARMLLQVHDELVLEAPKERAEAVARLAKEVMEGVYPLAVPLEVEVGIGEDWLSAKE
Sequence of Telomerase reverse transcriptase (Homo sapiens) (O14746 whole entry): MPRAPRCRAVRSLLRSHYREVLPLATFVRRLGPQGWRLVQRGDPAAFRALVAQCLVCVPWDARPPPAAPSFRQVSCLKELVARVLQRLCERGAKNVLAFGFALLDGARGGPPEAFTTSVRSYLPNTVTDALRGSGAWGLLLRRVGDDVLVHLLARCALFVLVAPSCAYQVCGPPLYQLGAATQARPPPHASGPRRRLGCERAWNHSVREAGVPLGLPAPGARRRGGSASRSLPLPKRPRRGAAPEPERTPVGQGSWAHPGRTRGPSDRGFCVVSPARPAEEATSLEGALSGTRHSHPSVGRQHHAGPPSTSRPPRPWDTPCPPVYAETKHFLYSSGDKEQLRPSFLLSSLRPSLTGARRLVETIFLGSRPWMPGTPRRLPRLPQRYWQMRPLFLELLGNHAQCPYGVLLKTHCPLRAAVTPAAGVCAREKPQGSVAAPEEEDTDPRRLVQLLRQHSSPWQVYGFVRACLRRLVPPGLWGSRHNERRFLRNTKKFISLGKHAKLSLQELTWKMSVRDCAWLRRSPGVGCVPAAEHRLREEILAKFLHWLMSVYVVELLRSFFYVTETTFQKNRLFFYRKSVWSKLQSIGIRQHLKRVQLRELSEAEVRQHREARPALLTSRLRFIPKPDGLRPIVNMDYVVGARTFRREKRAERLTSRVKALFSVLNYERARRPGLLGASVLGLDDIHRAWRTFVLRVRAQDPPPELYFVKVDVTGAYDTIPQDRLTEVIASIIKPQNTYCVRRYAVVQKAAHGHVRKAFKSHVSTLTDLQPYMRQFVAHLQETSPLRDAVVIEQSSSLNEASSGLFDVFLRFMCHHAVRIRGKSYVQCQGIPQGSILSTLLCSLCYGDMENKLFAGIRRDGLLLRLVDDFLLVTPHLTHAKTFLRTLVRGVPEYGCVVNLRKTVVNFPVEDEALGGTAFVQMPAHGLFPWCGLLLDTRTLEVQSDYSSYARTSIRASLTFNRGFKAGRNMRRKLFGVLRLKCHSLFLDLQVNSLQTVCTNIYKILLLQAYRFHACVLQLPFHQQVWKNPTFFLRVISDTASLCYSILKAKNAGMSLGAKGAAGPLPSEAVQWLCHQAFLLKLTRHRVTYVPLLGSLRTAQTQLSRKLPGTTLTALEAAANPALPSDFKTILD

For the molecule `O=C(CCN1CCCC1)Nc1cc2c3c(cc(NC(=O)CCN4CCCC4)cc3c1)C(=O)N(CCCN1CCN(C(=O)CCN3CCCC3)CC1)C2=O`, the Kb with Nucleic Acid [1] is 9 ×10⁵ /M.

In the case of `O=C(CCN1CCCC1)Nc1cc2c3c(cc(NC(=O)CCN4CCCC4)cc3c1)C(=O)N(CCCN1CCOCC1)C2=O`, the Kb in the data set with Nucleic Acid [1] was 10 ×10⁵ /M; in the data set with Nucleic Acid [2], 4 ×10⁵ /M. In addition, the outcome with Nucleic Acid [3] was Active. For the same molecule, the Tm in the data set with Nucleic Acid [4] stood at 60 °C. Besides, in data set [5], the inhibition entry is “Dose-dependent effect”. Also, the “growth inhibition (GI)” value in the data set with M14 and in the data set on A549 was “Dose-dependent effect” each time. Moreover, the concentration for half-maximal inhibition (IC50) turned out to be 34.7 µM in the data set with M14, 40.3 µM in the data set on A549 and 4.6 µM with NIH3T3 [6]. In addition, the inhibition result in data set [7] and in [8] was “Active” throughout.

Turning to `O=C(CCN1CCCC1)Nc1cc2c3c(cc(NC(=O)CCN4CCCC4)cc3c1)C(=O)N(CCN1CCCC1)C2=O`, the Kb in the data set on Nucleic Acid [1] amounted to 12 ×10⁵ /M.

In the case of `O=C(CCN1CCCC1)Nc1cc2c3c(cc(NC(=O)CCN4CCCC4)cc3c1)C(=O)N(CCCN1CCCC1)C2=O`, the Kb in the data set on Nucleic Acid [1] is 30 ×10⁵ /M; with Nucleic Acid [2], 2 ×10⁷ /M; in the data set with Nucleic Acid [9] it was 5 ×10⁵ /M; in the data set with Nucleic Acid [11] it was 5 ×10⁵ /M. Further, the result in the data set with Nucleic Acid [10] was inactive. Also, the result in the data set on Nucleic Acid [3] was Active. Also, the Tm in the data set on Nucleic Acid [4] was determined as 60 °C. In addition, the inhibition result is “Dose-dependent effect” in data set [5] and 50% in data set [12]. Further, the “growth inhibition (GI)” value in the data set with M14 and in the data set on A549 was “Dose-dependent effect” in each case. For the same molecule, the half-inhibitory concentration (IC50) worked out at 1.5 µM in the data set on M14 and 5.2 µM in the data set with A549. For the same molecule, the Activity result with NIH3T3 [13] is on record as “Non-toxic”. The inhibition entry in data set [14] was “inactive”.

Consider `O=C(CCN1CCCC1)Nc1cc2c3c(cc(NC(=O)CCN4CCCC4)cc3c1)C(=O)N(CCN1CCN(C(=O)CCN3CCCC3)CC1)C2=O`, for which the Kb in the data set with Nucleic Acid [1] came out at 7 ×10⁵ /M.

On to `O=C(CCN1CCCC1)Nc1cc2c3c(cc(NC(=O)CCN4CCCC4)cc3c1)C(=O)N(CCN1CCCCC1)C2=O`, for which, in the data set with Nucleic Acid [1], the Kb is 9 ×10⁵ /M.

For `O=C(CCN1CCCC1)Nc1cc2c3c(cc(NC(=O)CCN4CCCC4)cc3c1)C(=O)N(CCCN1CCCCC1)C2=O`, the Kb amounted to 24 ×10⁵ /M in the data set with Nucleic Acid [1], 5 ×10⁷ /M with Nucleic Acid [2] and 6 ×10⁵ /M in the data set with Nucleic Acid [9]. Also, the result with Nucleic Acid [10] was inactive. Moreover, the outcome with Nucleic Acid [3] was Active. For the same molecule, the Tm in the data set with Nucleic Acid [4] is 60 °C. For the same molecule, the inhibition entry was “Dose-dependent effect” in data set [5] and 26% in [12]. In data set [15], the inhibition result was “Active”. For the same molecule, the “growth inhibition (GI)” value in the data set with M14 and in the data set with A549 was “Dose-dependent effect” in each case. Also, the values for the IC50 with M14, with A549 and with NIH3T3 [6] were 8 µM, 9.9 µM and 43.3 µM, respectively.

For the molecule `CN(C)CCN1C(=O)c2cc(NC(=O)CCN3CCCC3)cc3cc(NC(=O)CCN4CCCC4)cc(c23)C1=O`, the Kb in the data set on Nucleic Acid [1] was 6 ×10⁵ /M.

As usually defined, the inhibition is the percentage by which the read-out fell short of the control. By IC50 is commonly meant the midpoint of a concentration-inhibition curve.
